Activity calls are given as the source filed them. The rule behind the calls is not given here.
Test system: A549
Experiment: Upregulation of p21 mRNA expression in human A549 cells at 0.1 uM after 12 hrs by RT-PCR analysis
Format: functional, cell-based
Method in brief: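 A549 cells at 0.1 μM over a time course. RNA extracted, and p21 mRNA assessed by RT-PCR with specific primers.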

## CCCCCCCC(=O)SCC/C=C/[C@@H]1CC(=O)NCc2nc(cs2)C2=N[C@@](C)(CS2)C(=O)N[C@@H](C(C)C)C(=O)O1 [LARGAZOLE]
  Activity: Active

Reference: ChEMBL document CHEMBL2440054, “Largazole Arrests Cell Cycle at G1 Phase and Triggers Proteasomal Degradation of E2F1 in Lung Cancer Cells” (ACS Med Chem Lett, 2013)
